# A selection: hits, their analogues and other compounds. The true share with any hit is near 0.99%.
# SKN-1 inh: blocks SKN-1 activity in C. elegans; AID 624304; inhibition, % at 21.8 µM; C. elegans VP596 Pgst-4::GFP/RFP ratio, acrylamide-induced, 24 h; 360,000 compounds, 0.49% hits;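 active means interference check ratio from 0.5 to 1.5 plus GFP to RFP signal ratio inhibition reaching or exceeding a fixed threshold, cut at about 30% in these data, passing the limit was not always enough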
# TLR9-MyD88 block: inhibitors of human TLR9-MyD88 binding; 340,000 compounds, 0.21% hits; Q9NR96+Q99836; inhibition, % at 4.98 µM; CHO BLA complementation TLR9-MyD88, CCF4 FRET ratio;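 active means inhibition above the mean over all tested compounds plus 3 SD, cut at about 21% in these data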;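 further: 0% = DMSO only wells and 100% = clavulanate BLA inhibitor control wells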
# Target sequence (Q99836 whole entry, looked up): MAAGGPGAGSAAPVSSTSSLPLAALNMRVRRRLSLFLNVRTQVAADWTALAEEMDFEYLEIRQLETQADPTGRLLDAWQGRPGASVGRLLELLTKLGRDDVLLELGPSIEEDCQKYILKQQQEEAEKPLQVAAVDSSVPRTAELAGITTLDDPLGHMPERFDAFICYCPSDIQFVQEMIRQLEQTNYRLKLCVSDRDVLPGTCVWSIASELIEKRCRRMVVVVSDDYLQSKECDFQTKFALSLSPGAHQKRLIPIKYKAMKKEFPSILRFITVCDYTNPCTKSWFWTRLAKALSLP
# Target sequence (Q9NR96 whole entry, looked up): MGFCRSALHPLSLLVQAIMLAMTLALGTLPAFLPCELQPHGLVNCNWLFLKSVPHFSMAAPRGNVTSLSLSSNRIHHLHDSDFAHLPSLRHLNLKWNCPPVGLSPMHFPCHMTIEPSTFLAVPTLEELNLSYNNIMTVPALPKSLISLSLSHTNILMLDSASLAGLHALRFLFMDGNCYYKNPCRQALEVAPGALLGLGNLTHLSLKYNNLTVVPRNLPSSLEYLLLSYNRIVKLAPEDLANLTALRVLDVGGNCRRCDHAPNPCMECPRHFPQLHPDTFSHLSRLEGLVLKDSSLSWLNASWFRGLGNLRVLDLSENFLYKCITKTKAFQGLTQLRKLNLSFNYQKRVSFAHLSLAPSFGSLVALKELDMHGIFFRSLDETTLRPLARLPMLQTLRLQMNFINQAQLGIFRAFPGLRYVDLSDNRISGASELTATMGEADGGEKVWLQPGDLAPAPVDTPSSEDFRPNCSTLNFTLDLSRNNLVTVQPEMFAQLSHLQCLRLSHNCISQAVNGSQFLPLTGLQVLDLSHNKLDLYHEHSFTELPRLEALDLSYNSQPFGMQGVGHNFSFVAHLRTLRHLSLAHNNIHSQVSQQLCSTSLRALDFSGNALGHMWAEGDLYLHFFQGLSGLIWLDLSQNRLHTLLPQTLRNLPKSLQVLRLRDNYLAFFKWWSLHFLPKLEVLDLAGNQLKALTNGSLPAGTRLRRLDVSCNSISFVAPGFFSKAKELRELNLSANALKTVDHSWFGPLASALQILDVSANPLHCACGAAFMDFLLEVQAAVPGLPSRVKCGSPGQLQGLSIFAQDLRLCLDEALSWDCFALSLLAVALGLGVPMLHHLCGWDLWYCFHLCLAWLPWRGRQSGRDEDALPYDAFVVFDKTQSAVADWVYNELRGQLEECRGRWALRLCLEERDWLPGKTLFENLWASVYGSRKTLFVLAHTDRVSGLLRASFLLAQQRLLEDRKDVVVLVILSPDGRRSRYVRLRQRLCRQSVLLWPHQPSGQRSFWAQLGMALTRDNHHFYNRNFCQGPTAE
# MT1-MMP act inh: inhibitors of human MT1-MMP activation; AID 651647; P50281; 360,000 compounds, 0.061% hits; GFP/RFP ratio change, % at 20 µM; HT1080 RFP-PRO-GFP cells, GFP/RFP ratio fluorescence, overnight; percent of plate control window, DMSO zero;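 active means GFP/RFP ratio change of at least 30% with cell ATP level not reduced by more than half and red fluorescence within 50% of control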
#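 Assay system: HT1080 RFP-PRO-GFP cells | Dosing: 20 µM single dose, 1% DMSO | Incubation: Cells overnight before dosing, compound overnight, 37 °C, 5% CO2 | Evaluation: GFP/RFP fluorescence ratio | Control set: DMSO-only wells and HT1080 RFP-L50D-GFP cell wells as references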
# TLR4-MyD88 BLA: blocks binding of human TLR4 to MyD88. O00206+Q99836. HeLa CL3-4 TLR4/MyD88 BLA complementation, FRET ratio. inhibition, % at 8.4 µM. 200,000 compounds, 0.18% hits. AID 861; in the data active means inhibition above about 25%;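 further: 0% = vehicle and 100% = reference inhibitor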
# NOD2-RIPK2 inh: NOD2-RIPK2 protein interaction inhibition; AID 624267; inhibition, % at 4.98 µM; CHO BLA complementation NOD2-RIPK2, CCF4 ratio; 360,000 compounds, 0.38% hits; O43353; in the data active means inhibition above about 21%;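 further: 0% = vehicle only and 100% = reference blocker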
# TLR4 MyD88 cnf: confirmation of human TLR4-MyD88 binding inhibitors. shares compounds with TLR4-MyD88 BLA. HeLa CL3-4 BLA complementation, CCF4 FRET ratio. inhibition, % at 8.4 µM. 350 compounds, 50% hits. AID 941;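 active means mean inhibition across three repeat runs above about 25% carried over from the earlier screen, limit read from the data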;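 further: plate controls were DMSO only for no effect and clavulanic acid blocking BLA at full dose for full effect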
# BLA inh HeLa: beta-lactamase inhibition flagged in TLR4-MyD88 counter-screen | 350 compounds, 63% hits | HeLa BLA reporter, CCF4 FRET ratio | shares compounds with TLR4-MyD88 BLA | AID 1237 | inhibition, % at 8.4 µM;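 active means mean inhibition over three repeats above about 26% taken from the earlier screen, limit read from the data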;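 further: HeLa cells stably expressing beta-lactamase reporter as counterscreen for TLR4-MyD88 inhibitors; 0% = DMSO and 100% = clavulanic acid full inhibition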
# TLR9-MyD88 cf: TLR9-MyD88 interaction inhibition, confirmation; CHO TLR9/MyD88 BLA complementation, CCF4 FRET ratio; inhibition, % at 4.98 µM; shares compounds with TLR9-MyD88 block; 680 compounds, 51% hits;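 active means mean inhibition across three repeats above about 21% taken from the earlier screen, limit read from the data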;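 further: blue over green emission ratio reports constitutive TLR9 MyD88 association via BLA complementation; 0% = DMSO vehicle wells and 100% = clavulanate BLA inhibitor wells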
# BLA nonselective: beta-lactamase reporter inhibition, counter-screen artifact; inhibition, % at 4.98 µM; 680 compounds, 7% hits; CHO-BLA cells, CCF4 FRET ratio, BLA reporter; shares compounds with TLR9-MyD88 block; AID 540251;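 active means mean inhibition above a 50% cutoff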;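 further: counterscreen of TLR9-MyD88 hits on CMV-driven BLA in CHO-K1 cells; 0% = DMSO alone and 100% = clavulanate blocking BLA; higher means less blue over green ratio so more BLA blockade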
# TLR9 CHO cytotox: CHO cell toxicity counter-screen for TLR9-MyD88 inhibitors | inhibition, % at 4.98 µM | AID 588336 | TLR9-MyD88 CHO cells cytotoxicity, luminescence | 680 compounds, 39% hits | shares compounds with TLR9-MyD88 block; in the data active means inhibition above about 11%
# * marks the source's active call; other numbers are inactive results; · = not tested or not shown.
SMILES,SKN-1 inh,TLR9-MyD88 block,MT1-MMP act inh,TLR4-MyD88 BLA,NOD2-RIPK2 inh,TLR4 MyD88 cnf,BLA inh HeLa,others
Cc1cc(C)cc(NS(=O)(=O)CCCS(=O)(=O)Nc2cc(C)cc(C)c2)c1,4.9,0.5,-3.9,·,0.6,·,·,
O=C(NNC(=O)c1ccccc1-n1cccc1)c1ccc(Cl)c(Cl)c1,13.6,-14.5,-2.0,3.4,-3.5,·,·,
O=C(O)c1ccc(/C=C/c2ccc3cccc(O)c3n2)cc1,0.1,-6.9,8.5,-10.8,-10.3,·,·,
CCCC(=O)NCc1ccc2c(c1)cc(C)n2C,54.5,2.9,25.4,-1.4,-8.6,·,·,
Cc1c(NC(=O)CSc2nnc(-c3cccc(Cl)c3)o2)c(=O)n(-c2ccccc2)n1C,-0.7,-1.8,-0.8,28.6*,-3.3,0.7,4.1,
CCOCCCNC(=O)CSc1nnc(-c2ccc(S(=O)(=O)N3CCCC3)cc2)n1C,-2.8,6.6,0.1,·,0.7,·,·,
CCOC(=O)C1=CCN(S(=O)(=O)c2ccccc2Br)C1c1cccc(C)c1 (stereo not drawn),-0.3,·,-1.4,·,4.5,·,·,
Clc1ncnc2c1oc1ccccc12,20.9,-8.6,-0.9,33.1*,-10.7,37.1*,15.3,
O=C(CN1C(=O)CNC1=O)Nc1ccc(Cl)cc1,3.0,-3.6,4.4,·,-1.7,·,·,
N#Cc1ccc2c(=O)n(-c3ccccc3)sc2c1,20.2,38.7*,6.2,·,-0.4,·,·,TLR9-MyD88 cf=17.7;BLA nonselective=-3.4;TLR9 CHO cytotox=95.9*
Cc1ccc(/C=C2\CCC3=C2OC(N)=C(C#N)C3c2ccc(C)cc2)cc1 (stereo not drawn),35.2*,11.0,-171.6,34.1*,10.7,28.6*,65.7*,
COc1ccc(S(=O)(=O)N2CCCCC2)cc1NC(=O)c1ccc([N+](=O)[O-])o1,-1.1,22.2*,0.8,9.0,10.1,·,·,TLR9-MyD88 cf=3.0;BLA nonselective=5.6;TLR9 CHO cytotox=22.1*
COc1cc(C(=O)NC2CCN(Cc3ccccc3)CC2)cc(Cl)c1OC,10.6,25.7*,4.3,·,5.6,·,·,TLR9-MyD88 cf=4.5;BLA nonselective=3.8;TLR9 CHO cytotox=4.6
Oc1ccc2ccccc2c1/C=N/Nc1nnc(-c2ncc[nH]2)c2ccccc12,17.6,-6.4,-41.7,33.0*,0.9,21.7,49.7*,
CC(C)(C)c1ccc(OCc2ccc(C(=O)Nc3cccnc3)o2)cc1,-4.1,-2.0,-1.2,·,6.7,·,·,
Cc1cccc2cc(C#N)c(NCCNC(=O)NC3CCCCC3)nc12,-10.4,-1.9,-0.2,25.3*,-10.2,-10.6,-2.9,
O=C(CCCc1ccccc1)c1ccc2c(c1)OCCO2,5.9,-7.2,-7.7,25.5*,1.6,-1.8,0.7,
O=C(/C=C/c1cccc(Cl)c1)OCC(=O)c1ccc[nH]1,10.9,6.5,1.0,·,-9.1,·,·,
O=C(C1CC(=O)N(c2ccc(F)c(Cl)c2)C1)N1CCOCC1 (stereo not drawn),0.3,-4.3,0.6,·,-5.3,·,·,
CCCC1Cc2[nH]c(=O)c(C#N)cc2CO1 (stereo not drawn),5.2,-5.9,·,·,-14.2,·,·,
CN(C)c1ccc(/C=N/N=C/c2ccccc2O)cc1,-0.9,19.8,1.7,37.5*,-6.0,57.5*,52.7*,
Cc1cccc(C)c1Cn1c(C)c(C(=O)NCc2ccc([N+](=O)[O-])cc2)sc1=O,8.2,·,4.9,·,-4.4,·,·,
Cn1c(-c2ccc(C=O)s2)nc2c3ccccc3c3ccccc3c21,9.1,0.5,-6.9,47.4*,8.3,39.9*,61.4*,
CC(O)CN(Cc1cccc(Cl)c1)CC(C)O (stereo not drawn),-3.2,8.3,0.8,27.7*,-2.6,-4.7,3.7,
Fc1ccc(C(Nc2ccccn2)c2c[nH]c3ccccc23)cc1 (stereo not drawn),3.4,-10.0,-3.6,2.8,-1.7,·,·,
SMILES,SKN-1 inh,TLR9-MyD88 block,MT1-MMP act inh,TLR4-MyD88 BLA,NOD2-RIPK2 inh,TLR4 MyD88 cnf,BLA inh HeLa,others
CC(Oc1ccc(Cl)cc1)C(=O)N(C)CC(=O)Nc1ccc(N2CCOCC2)cc1 (stereo not drawn),10.5,-12.4,-0.6,·,6.1,·,·,
COc1ccccc1NS(=O)(=O)c1cc([N+](=O)[O-])ccc1N/N=C/c1c[nH]c2ccccc12,39.9*,48.8*,-74.6,39.4*,3.8,26.5*,55.5*,TLR9-MyD88 cf=44.9*;BLA nonselective=44.0;TLR9 CHO cytotox=2.7
CC(NC(=O)COc1cccnc1[N+](=O)[O-])c1ccc(Cl)cc1 (stereo not drawn),-2.2,6.0,1.8,·,-2.8,·,·,
CCOc1ccc(NC(=O)/C(C#N)=C/c2ccc(N3CCCC3)c(C)c2)cc1,15.6,10.7,-148.9,26.5*,0.8,28.2*,65.0*,
CC(C)(C)NC(=O)C(c1ccc(C#N)cc1)n1c(=O)c(-c2ccco2)nc2ccccc21 (stereo not drawn),9.2,·,-6.6,·,6.0,·,·,
O=C(CCN1CCOCC1)Nc1ccc2c(c1)CCC2,11.6,0.0,-1.6,25.1*,-4.0,-0.7,4.0,
CC1=CC(=O)c2ccccc2C1=O,-5.0,-9.4,-103.5,3.5,-22.5,·,·,
COc1ccc(N(CC(=O)N/N=C/c2ccc(-c3ccc([N+](=O)[O-])cc3)o2)S(=O)(=O)c2ccc(C)cc2)cc1Cl,-11.3,63.8*,-7.5,70.6*,16.5,65.3*,94.8*,TLR9-MyD88 cf=58.9*;BLA nonselective=61.4*;TLR9 CHO cytotox=5.1
CN(N=O)c1ccc(CC2CCc3ccccc32)cc1 (stereo not drawn),43.6*,6.8,3.1,·,-4.6,·,·,
Oc1c(N=Nc2ccccn2)ccc2ccccc12,46.1*,23.6*,76.7,13.0,15.2,·,·,TLR9-MyD88 cf=15.2;BLA nonselective=1.7;TLR9 CHO cytotox=98.7*
CN1C/C(=C/c2ccncc2)C(=O)/C(=C/c2ccncc2)C1,21.7,0.5,-0.6,·,-2.4,·,·,
Cc1ccc(NC(=O)c2cc(N3C(=O)C=CC3=O)ccc2N2CCOCC2)cc1Cl,1.3,32.3*,0.7,1.1,-0.6,·,·,TLR9-MyD88 cf=54.9*;BLA nonselective=18.3;TLR9 CHO cytotox=97.3*
CCCOC(=O)c1ccc(S(N)(=O)=O)o1,-5.4,0.3,3.5,26.8*,-2.6,-8.4,0.9,
COc1ccc(Cl)cc1NS(=O)(=O)c1cccc(C(=O)NCC2(N(C)C)CCCCC2)c1,8.1,4.5,-0.8,·,-3.9,·,·,
N#Cc1sc2nc(-c3cccs3)cc(-c3ccc(F)cc3)c2c1N,-6.0,26.1*,-4.8,26.2*,12.1,38.9*,62.5*,
COc1ccc(NC(=O)/C(Cl)=C(/Cl)S(=O)Cc2ccc(Cl)cc2)cn1 (stereo not drawn),0.2,54.5*,-26.1,24.6,67.6*,·,·,TLR9-MyD88 cf=55.7*;BLA nonselective=36.1;TLR9 CHO cytotox=98.8*

# Screens as filed in PubChem BioAssay.
